This is an account of results in ChEMBL document CHEMBL3997832, “Development of MBRI-001, a deuterium-substituted plinabulin derivative as a potent anti-cancer agent” (Bioorg Med Chem Lett, 2017).

Molecules are shown by their SMILES.

A word on the half-life: it is how long it takes for the measured level to halve. In general, Tmax refers to the time at which the peak concentration occurs. In general, Cmax refers to the maximum level reached in the sampled fluid or tissue. Broadly, the AUC(0-t) is exposure summed from dosing to a finite time, without extrapolation to infinity. Broadly, the AUC(0-inf) is the area under the concentration-time curve extrapolated to infinity. As a reminder, the clearance is a measure of how efficiently the substance is removed, as volume per time. In general, MRT last refers to a mean duration of stay, worked out from the concentration-time curve. The term IC50 denotes the point on the concentration scale where inhibition reaches its midpoint.

The nature of data set [1]: Metabolic stability in rat plasma assessed as esterase-mediated amide bond hydrolysis at 1 uM measured up to 100 mins by LC-MS/MS analysis. The class given is ADME. Particulars: isolated protein.
A short description of data set [2]: Metabolic stability in rat liver microsomes assessed as esterase-mediated amide bond hydrolysis at 2 uM measured up to 150 mins by LC-MS/MS analysis. The class given is ADME. The conditions noted are these: 2.5 h.
Data set [3] is described as follows: Elimination rate constant in Wistar rat at 5 mg/kg, iv. The class given is ADME, organism-based. Particulars: in vivo. The method, boiled down:
(§1)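 Wistar rats, single intravenous dose of 5 mg·kg⁻¹, n=5; plasma concentration–time profile sampled, mean ± SD. Parameters (ke, t1/2, Tmax, Cmax, AUClast, AUC0–∞, Vz, CL, MRT) derived from the plasma curve.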

Data set [4] is described as follows: Half life in Wistar rat at 5 mg/kg, iv. The class given is ADME, organism-based. The conditions noted are these: in vivo. The method, boiled down: as §1
Data set [5] is described as follows: Tmax in Wistar rat at 5 mg/kg, iv. The class given is ADME, organism-based. Particulars: in vivo. The method, boiled down: as §1
Data set [6] in a line: Cmax in Wistar rat at 5 mg/kg, iv. It is filed as ADME, organism-based. More on the design: dose 5 mg/kg, route intravenous. The conditions noted are these: in vivo. The method, boiled down:
as §1

Data set [7] in a line: AUClast in Wistar rat at 5 mg/kg, iv. The conditions noted are these: in vivo. More on the design: dose 5 mg/kg, route intravenous, time 0 - last. The class given is ADME, organism-based. The method, boiled down: as §1
A short description of data set [8]: Observed AUC (0 to infinity) in Wistar rat at 5 mg/kg, iv. It is filed as ADME, organism-based. Also noted: dose 5 mg/kg, time infinity, route intravenous. Particulars: in vivo. The method, boiled down: as §1
Data set [9] is described as follows: Observed apparent volume of distribution in Wistar rat at 5 mg/kg, iv. Particulars: in vivo, read-out: Vz. It is filed as ADME, organism-based. The method, boiled down: as §1
Data set [10] can be described thus: Observed clearance in Wistar rat at 5 mg/kg, iv. It is filed as ADME, organism-based. The conditions noted are these: in vivo. The method, boiled down:
as §1

Data set [11] is described as follows: MRTlast in Wistar rat at 5 mg/kg, iv. The class given is ADME, organism-based. The conditions noted are these: in vivo. The method, boiled down:
as §1

Data set [12] has as its system NCI-H460. The data set is described as follows: Cytotoxicity against human NCI-H460 cells assessed as decrease in cell viability after 72 hrs by MTT assay. The class given is functional, cell-based. Particulars: NCI-H460, 72 h. On the technique in general: Formazan colour is commonly taken as a measure of viable cells.
The next data set deals with NCI-H446. Put plainly: Cytotoxicity against human NCI-H446 cells assessed as decrease in cell viability after 72 hrs by MTT assay. It is filed as functional, cell-based. Particulars: NCI-H446, 72 h.
The subject of another data set is Jurkat. Put plainly: Cytotoxicity against human Jurkat cells assessed as decrease in cell viability after 72 hrs by MTT assay. It is filed as functional, cell-based.
The test system of data set [13] is NCI-H460. Put plainly: Antitumor activity against human NCI-H460 cells xenografted in nude mouse assessed as tumor growth inhibition at 3 mg/kg, iv administered every 2 days for 21 days relative to vehicle-treated control. It is filed as functional. Particulars: read-out: TGI. The method, boiled down: (§2)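 NCI-H460 xenografts in nude mice, dosed intravenously at 3, 6 or 12 mg/kg every two days for 21 consecutive days (Q3D7); docetaxel 10 mg/kg as positive control. Tumor volumes followed, tumors excised and weighed at end of dosing; inhibitory rate calculated versus vehicle group; mean ± SD.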
On the technique in general: Xenograft models place foreign cells or tissue in a host animal.

Data set [14] relates to NCI-H460. Put plainly: Antitumor activity against human NCI-H460 cells xenografted in nude mouse assessed as tumor growth inhibition at 6 mg/kg, iv administered every 2 days for 21 days relative to vehicle-treated control. It is filed as functional. Particulars: read-out: TGI. The method, boiled down: as §2
Data set [15] deals with NCI-H460. The data set is described as follows: Antitumor activity against human NCI-H460 cells xenografted in nude mouse assessed as tumor growth inhibition at 12 mg/kg, iv administered every 2 days for 21 days relative to vehicle-treated control. It is filed as functional. Particulars: read-out: TGI. The method, boiled down:
as §2

Data set [16] is described as follows: Drug uptake in tumor of nude mouse xenografted with human NCI-H460 cells at 3 mg/kg, iv administered every 2 days for 21 days. The class given is ADME, organism-based, Neoplasm. The conditions noted are these: read-out: Drug uptake. An outline of the steps: (§3)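 Nude mice bearing NCI-H460 xenografts given compound intravenously at 3, 6 or 12 mg/kg every two days for 21 days. Concentration in excised tumor tissue measured at end of treatment, expressed as ng/g.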

The nature of data set [17]: Drug uptake in tumor of nude mouse xenografted with human NCI-H460 cells at 6 mg/kg, iv administered every 2 days for 21 days. The class given is ADME, organism-based, Neoplasm. Particulars: read-out: Drug uptake. An outline of the steps: as §3
Data set [18] in a line: Drug uptake in tumor of nude mouse xenografted with human NCI-H460 cells at 12 mg/kg, iv administered every 2 days for 21 days. The class given is ADME, organism-based, Neoplasm. The conditions noted are these: read-out: Drug uptake. The method, boiled down: as §3
Data set [19] relates to Mus musculus. Put plainly: Toxicity in nude mouse xenografted with human NCI-H460 cells assessed as decrease in body weight at 3 to 12 mg/kg, iv administered every 2 days for 21 days. The class given is organism-based. The conditions noted are these: in vivo. An outline of the steps: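 Nude mice bearing NCI-H460 xenografts dosed intravenously at 3, 6 or 12 mg/kg every two days for 21 days (Q3D7). Body weights recorded over the dosing period; mean ± SD.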

The subject of data set [20] is NCI-H460. Put plainly: Antitumor activity against human NCI-H460 cells xenografted in iv dosed nude mouse assessed as tumor growth inhibition administered every 2 days for 21 days. It is filed as functional, organism-based. Particulars: tested as the 2H-labelled form. The method, boiled down: as §2
The test system of data set [21] is NCI-H460. The data set is described as follows: Antitumor activity against human NCI-H460 cells xenografted in nude mouse assessed as tumor growth inhibition at 10 mg/kg, iv administered every 2 days for 21 days relative to vehicle-treated control. It is filed as functional. The conditions noted are these: read-out: TGI. An outline of the steps:
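Nude mice bearing human NCI-H460 lung carcinoma xenografts, dosed by intravenous injection every two days for 21 consecutive days (legend states Q3D7), alongside vehicle controls. Tumor volumes were followed over the dosing period. At the end, tumors were excised and weighed, and inhibitory rates were calculated relative to vehicle. Data given as mean ± SD.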

Data set [22] concerns Mus musculus. Put plainly: Toxicity in nude mouse xenografted with human NCI-H460 cells assessed as decrease in body weight at 10 mg/kg, iv administered every 2 days for 21 days. It is filed as organism-based. Also noted: scale not given: the % may be the effect or the level left. Particulars: in vivo. The method, boiled down:
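NCI-H460 lung carcinoma xenografts in nude mice, with intravenous injection every two days over 21 consecutive days (legend: Q3D7). Body weights were recorded across the administration period as a toxicity read-out. Data given as mean ± SD.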

As for `[2H]/C(c1nc[nH]c1C(C)(C)C)=c1/[nH]c(=O)/c(=C/c2ccccc2)[nH]c1=O`, the Stability result in data set [1] and in data set [2] was “Stable” each time. The same compound had a k el in [3] of 0.000139 s⁻¹. Moreover, the half-life in [4] is 88.2 min. For the same compound, the Tmax in data set [5] was 1.2 min. Moreover, in [6], the peak level (Cmax) was 7280 ng/mL. In data set [7], this compound yielded an AUC(0-t) of 1520 ng·h/mL. In data set [8], this compound displayed an AUC(0-inf) of 1520 ng·h/mL. The Vd in [9] is 7.72 L/kg. Further, the clearance in [10] is 58.8 mL/min/kg. This compound gave an MRT last in data set [11] of 101 min. For the same compound, the IC50 turned out to be 33.2 nM in the data set on NCI-H460 [12], 22 nM with NCI-H446 and 4.3 nM with Jurkat. The inhibition in vivo at 3 mg/kg in the data set with NCI-H460 [13] came to 28.8%. The inhibition in vivo at 6 mg/kg with NCI-H460 [14] was found to be 44.8%. Also, in the data set with NCI-H460 [15], the inhibition in vivo at 12 mg/kg is 48%. In addition, the values for the concentration at 21 days in [16], in [17] and in data set [18] were 316 ng/g, 809 ng/g and 2490 ng/g, respectively. In addition, in the data set with Mus musculus [19], the Activity entry is given as “Non-Toxic”.

Take `CC(C)(C)c1[nH]cnc1/C=c1\[nH]c(=O)/c(=C/c2ccccc2)[nH]c1=O` [PLINABULIN]: the Stability entry in data set [1] and in data set [2] was “Stable” in each case. The compound also had a k el in [3] of 0.000189 s⁻¹. In addition, in data set [4], the half-life is 67.8 min. Moreover, the Tmax in data set [5] is 1.2 min. Besides, the Cmax in data set [6] worked out at 5040 ng/mL. In [7], this compound yielded an AUC(0-t) of 721 ng·h/mL. Besides, the AUC(0-inf) in data set [8] came out at 723 ng·h/mL. Further, the Vd in [9] worked out at 11.4 L/kg. Moreover, in data set [10], the clearance is 121 mL/min/kg. The compound also showed an MRT last in [11] of 30 min. Moreover, the 50% inhibitory concentration (IC50) in the data set on NCI-H460 [12] was determined as 33.9 nM; in the data set on NCI-H446 it was 44.2 nM; with Jurkat, 3.3 nM. Besides, in the data set with NCI-H460 [20], the TGI entry is “Dose-dependent effect”.

Regarding `CC(=O)O[C@@]12CO[C@@H]1C[C@H](O)[C@@]1(C)C(=O)[C@H](O)C3=C(C)[C@@H](OC(=O)[C@H](O)[C@@H](NC(=O)OC(C)(C)C)c4ccccc4)C[C@@](O)([C@@H](OC(=O)c4ccccc4)[C@H]21)C3(C)C` [DOCETAXEL ANHYDROUS], in the data set with NCI-H460 [21], the inhibition in vivo at 10 mg/kg stood at 40%. Besides, the Activity in the data set with Mus musculus [22] is listed as 18.3%.
